Consider three compounds from ChEMBL document CHEMBL5113539, “Dihydromaniwamycin E, a Heat-Shock Metabolite from Thermotolerant Streptomyces sp. JA74, Exhibiting Antiviral Activity against Influenza and SARS-CoV-2 Viruses” (J Nat Prod, 2022).

Data set [1] concerns SARS-CoV-2. The data set can be described thus: Antiviral activity against SARS-CoV-2 infected in African green monkey VeroE6T cells assessed as reduction in cytopathic effect after 2 to 3 days by MTT assay. It is filed as functional, organism-based, Vero E6. To be noted: Severe acute respiratory syndrome coronavirus 2, Vero C1008.
Data set [2] relates to SARS-CoV-2. Briefly: Antiviral activity against SARS-CoV-2 infected in human 293TA cells assessed as reduction in cytopathic effect after 2 to 3 days by MTT assay. It is filed as functional, organism-based. The conditions noted are these: Severe acute respiratory syndrome coronavirus 2, 293TA. (In general: Protection from cytopathic effect is a common read-out in antiviral testing.)

In a further data set the test system is Vero C1008. Briefly: Cytotoxicity against African green monkey VeroE6T cells assessed as reduction in cell viability after 2 to 3 days by MTT assay. The conditions noted are these: chlorocebus sabaeus, time 2-3 day. It is filed as toxicity, cell-based.
The subject of the next data set is Influenza A virus. Briefly: Antiviral activity against influenza A virus A/Puerto Rico/8/34 (H1N1) infected in dog MDCK cells assessed as inhibition of viral cytopathic effect incubated for 48 hrs by crystal violet staining based plaque assay. It is filed as functional, organism-based. The method in brief: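 MDCK cells were grown in MEM with 10% FBS at 37 °C and 5% CO2. Compound was premixed with A/PR/8/34 (H1N1) containing 50–200 pfu for 30 min at room temperature. The mixture was adsorbed onto an MDCK monolayer for 30 min at 37 °C, washed, and incubated 2 days. Plaques were counted after crystal violet staining, and IC50 was taken from a logit–log plot.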

The nature of data set [3]: Cytotoxicity against human 293TA cells assessed as reduction in cell viability after 2 to 3 days by MTT assay. It is filed as toxicity, cell-based. To be noted: time 2-3 day.

As usually defined, the IC50 is the concentration needed to halve the response being measured. On to `CCC(CC)COC(=O)[C@H](C)N[P@](=O)(OC[C@H]1O[C@@](C#N)(c2ccc3c(N)ncnn23)[C@H](O)[C@@H]1O)Oc1ccccc1` [REMDESIVIR], for which, in the data set with SARS-CoV-2 [1], the IC50 came to 0.9 µM.

Consider `CCCC/C=C/[N+]([O-])=N/[C@H](C)[C@H](C)O`, for which the IC50 in the data set with SARS-CoV-2 [1] is 16.4 µM; with SARS-CoV-2 [2] it was 9.7 µM; with Influenza A virus it was 63.2 µM. The Activity entry (with Vero C1008; in data set [3]) was “Non-Toxic” in each case.

On to `CCCCCC/[N+]([O-])=N/[C@H](C)[C@H](C)O`, for which the IC50 in the data set with SARS-CoV-2 [2] came out at 19.7 µM; in the data set on Influenza A virus, 25.7 µM. The Activity entry (in the data set with Vero C1008; in data set [3]) was “Non-Toxic” throughout.
